These results are taken from paper PMC3749563 (British Journal of Cancer, 2013).

For one data set, the system named is γ-secretase. To be noted: ref Luistro et al, 2009; cited from earlier work.
The test system of data set [1] is α1-acid glycoprotein and albumin. To be noted: ref Wu et al, 2012; cited from earlier work.
For data set [2] the following is noted: single agent, 3 consecutive days per week schedule; ref Tolcher et al, 2012; cited from earlier work.
Data set [3] relates to VEGF receptors (VEGFR-1, VEGFR-2 and VEGFR-3), and c-Kit. Conditions: ref Wedge et al, 2005; cited from earlier work.
The subject of data set [4] is circulating VEGF-A, VEGF-C, SDF-1. Description: Circulating biomarker evaluation. It counts as in vivo, human. To be noted: after dosing with cediranib (with RO4929097), cycle 1. Summed up: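 Patients with advanced solid tumours. Blood was drawn before dosing on cycle 1 day 1, cycle 1 day 22 and cycle 2 day 1. Plasma VEGF-A, VEGF-B, VEGF-C, bFGF, SDF-1-alpha, IL-6 and IL-8 were measured by commercial ELISA kits following the manufacturer's protocol. Samples were run in duplicate, with a triplicate if values differed by more than 15%. Results were discarded unless at least two agreed within 15%.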

The nature of data set [5]: Dose-limiting toxicities and recommended phase II dose. Format: in vivo, human. To be noted: cediranib daily, in combination with RO4929097; highest dose level completed.

Regarding `CC(C)(C(=O)NCC(F)(F)C(F)(F)F)C(=O)N[C@@H]1C(=O)Nc2ccccc2-c2ccccc21` [RO4929097], the γ-Secretase inhibition entry with γ-secretase is “potent and selective”. The Plasma protein binding result in data set [1] is recorded as “highly bound”. In addition, the “Daily dose at which reversible CYP3A4 autoinduction was detected” value in data set [2] is “above 24 mg”.
`COc1cc2c(Oc3ccc4[nH]c(C)cc4c3F)ncnc2cc1OCCCN1CCCC1` [cediranib]: the “Inhibition of VEGF signalling” value in data set [3] was “highly potent inhibitor”. In data set [4], the “Change of circulating SDF-1” value is “Increases”, the “Change of circulating VEGF-A” value was “Increases” and the “Change of circulating VEGF-C” value was “Increases”. For the same compound, the “Recommended phase II dose (RP2D)” value in data set [5] is 30 mg.
